Inhibition and IC50 data for 20 molecules are collected here from ChEMBL document CHEMBL1157305, “Serotonergic activity-guided phytochemical investigation of the roots of Angelica sinensis” (J Nat Prod, 2006).

The target of test [1] is T1, 5-hydroxytryptamine receptor 7 (Homo sapiens, UniProt P34969). The test can be described thus: Displacement of [3H]LSD from human recombinant 5HT7 receptor expressed in CHO cells at 100 uM by liquid scintillation counting relative to control. The format is cell-based. Put shortly: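 Membranes from confluent human 5-HT7-transfected CHO cells were lysed in hypotonic buffer at 4 °C and homogenized in TEM buffer. Protein was measured by Lowry. Binding used [3H]LSD (5 nM) in 75 mM Tris-HCl, 1.25 mM MgCl2, 1 mM EDTA, pH 7.4, for 1 h at 37 °C. Samples were filtered on PEI-presoaked filters and counted by liquid scintillation. Nonspecific binding was defined with 250 nM 5-HT.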
In general terms: Loss of bound radioactivity is the signal in a displacement assay; it reports binding, not function.

Test [2] deals with T1, 5-hydroxytryptamine receptor 7. The test can be described thus: Displacement of [3H]LSD from human recombinant 5HT7 receptor expressed in CHO cells by liquid scintillation counting. The format is cell-based. The method in brief:
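Membranes from confluent CHO cells stably carrying human 5-HT7, grown in Ham's F-12 with 10% FBS. Cells lysed in hypotonic Tris/MgCl2/EDTA buffer at 4 °C, and membranes washed in TEM buffer. Incubated with 5 nM [3H]LSD for 1 h at 37 °C in 75 mM Tris-HCl, 1.25 mM MgCl2, 1 mM EDTA, pH 7.4. Filtered, then counted by scintillation. Nonspecific binding defined with 250 nM 5-HT. IC50 is the concentration giving 50% inhibition of binding.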

Some results are limits rather than exact numbers.

T1 sequence (P34969 whole entry): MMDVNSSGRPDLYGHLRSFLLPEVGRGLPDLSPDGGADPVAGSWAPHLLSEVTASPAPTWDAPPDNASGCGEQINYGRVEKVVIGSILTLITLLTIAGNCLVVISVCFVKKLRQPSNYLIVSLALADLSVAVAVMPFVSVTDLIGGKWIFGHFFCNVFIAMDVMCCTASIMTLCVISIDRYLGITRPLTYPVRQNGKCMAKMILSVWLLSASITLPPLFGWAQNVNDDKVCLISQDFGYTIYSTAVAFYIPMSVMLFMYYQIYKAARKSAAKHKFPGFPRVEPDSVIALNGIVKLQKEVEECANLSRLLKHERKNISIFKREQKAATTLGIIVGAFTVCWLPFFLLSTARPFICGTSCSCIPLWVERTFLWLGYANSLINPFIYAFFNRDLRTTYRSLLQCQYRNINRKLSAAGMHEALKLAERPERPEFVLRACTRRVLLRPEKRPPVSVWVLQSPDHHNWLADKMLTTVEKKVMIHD

As a reminder, the inhibition is the percentage by which the read-out fell short of the control. Consider `CCC/C=C1\OC(=O)C23C=CCCCC12C1(OC(=O)c2ccccc21)C3CCC` (stereo not given), for which the inhibition in test [1] came to 24%.
Still for that read-out and setting: the same measure for `COc1cc(C=O)ccc1O`: 0%.
As for `CCC/C=C1\OC(=O)C2=C1CC[C@@H](O)[C@@H]2O`, in test [1], the inhibition is 0%.
As for `COc1cc(/C=C/C(=O)OCC(O)C(OC)c2ccc(O)c(OC)c2)ccc1O` (stereo not given), in test [1], the inhibition worked out at 31%.
The same measure, in the same setting: the figure for `COc1cc(/C=C/C(=O)O)ccc1O` is 41%; for `CCC/C=C1\OC(=O)C2=C1CCC=C2` it is 33%; for `CCCCCCC/C=C\[C@H](O)C#CC#C[C@@H](O)CC` it is 5%.
The IC50 is the concentration needed to halve the response being measured. With `C=C[C@@H](O)C#CC#C[C@@H](O)/C=C\CCCCCCC` [FALCARINDIOL], the inhibition in test [1] turned out to be 61%. Further, the IC50 in test [2] came out at 118 µM.
For `C=C[C@H](O)C#CC#C[C@@H](O)C1OC1CCCCCCC` (stereo not given in full), the inhibition in test [1] was determined as 36%.
Same read-out and setting: the figure for `CC[C@H](/C=C/[C@@H](C)[C@H]1CC[C@H]2[C@@H]3CC=C4C[C@@H](O)CC[C@]4(C)[C@H]3CC[C@]12C)C(C)C` is 0%; for `CC/C=C\C/C=C\C/C=C\CCCCCCCC(=O)OCC(O)COC(=O)CCCCCCCC/C=C\C/C=C\C=C\CC` (stereo not given) it is 0%.
On the same count and under the same terms, the same measure for `CCCCNS(=O)(=O)c1ccccc1`: 0%.
Regarding `CCCCCCC/C=C\[C@H](O)C#CC#CC(=O)CCOC`, in test [1], the inhibition amounted to 69%. Besides, the IC50 in test [2] is > 150 µM.
In the same order, the values of `COc1cc(/C=C/C(=O)OCCc2ccc(O)cc2)ccc1O` are 71% and 47.6 µM.
As for `CCC/C=C1\OC(=O)c2ccccc21` [Z-butylidenephthalide], in test [1], the inhibition was 46%. Further, the IC50 in test [2] worked out at 127 µM.
`CC(C)=CCOc1c2occc2cc2ccc(=O)oc12`: the inhibition in test [1] came out at 57%.
For the molecule `CCC/C=C1\OC(=O)C2=CC3CCC21[C@]1(OC(=O)c2ccccc21)[C@@H]3CCC` (stereo not given in full), the inhibition in test [1] was 19%.
Still for that read-out and setting: the same measure for `CCC/C=C1\OC(=O)C2=C1CCC(O)C2OC` (stereo not given): 36%.
For `C=C[C@@H](O)C#CC#C[C@@H](O)/C=C\CCCCCCCCOC(C)=O`, the inhibition in test [1] was 49%. Also, the IC50 in test [2] worked out at 118 µM.
As to `C/C=C(/C)C(=O)OC(C)CCC1OC(=O)c2ccccc21` (stereo not given), in test [1], the inhibition turned out to be 21%.
